We go through seven compounds from ChEMBL document CHEMBL1136183, “Antitumor agents. Part 226: synthesis and cytotoxicity of 2-phenyl-4-quinolone acetic acids and their esters” (Bioorg Med Chem Lett, 2003).

In brackets after ≈: the same amount, converted by molar mass. Activity calls are given as the source filed them. The calls are words filed in the database; no cut-off is given here.

Experiment [1] deals with HOS. As to the kind of experiment: In vitro percent inhibition evaluated against human bone carcinoma (HOS cell line) at >20 ug/mL. In kind it is functional. In short, it runs like this:
(§1)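 Same SRB cytotoxicity assay, absorbance at 562 nm versus untreated cells. Value is the percentage inhibition at the concentration tested.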

Experiment [2] concerns 1A9. As to the kind of experiment: In vitro cytotoxicity evaluated against human ovarian cancer (1A9 cell line). In kind it is functional. The settings on record: read-out: ED50 (the source's name). In short, it runs like this: (§2)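 SRB assay on human tumour cell lines. Absorbance read at 562 nm and compared with untreated cells. ED50 is the concentration giving a 50% reduction in absorbance.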

Experiment [3] relates to MCF7. Briefly: In vitro percent inhibition evaluated against human breast cancer (MCF-7 cell line) at >20 ug/mL. It is filed as functional. In short, it runs like this:
as §1

The test system of experiment [4] is 1A9. Briefly: In vitro percent inhibition evaluated against human ovarian cancer (1A9 cell line) at >20 ug/mL. It is filed as functional. In short, it runs like this:
as §1

The test system of experiment [5] is MCF7. As to the kind of experiment: In vitro cytotoxicity evaluated against human breast cancer (MCF-7 cell line). To be noted: read-out: ED50 (the source's name). It is filed as functional. In short, it runs like this:
as §2

The test system of experiment [6] is SK-MEL-2. As to the kind of experiment: In vitro percent inhibition evaluated against human melanoma cancer (SKMEL-2 cell line) at >20 ug/mL. In kind it is functional. In short, it runs like this: as §1
The subject of experiment [7] is SK-MEL-2. Briefly: In vitro cytotoxicity evaluated against human melanoma cancer (SKMEL-2 cell line). It is filed as functional. To be noted: read-out: ED50 (the source's name). In short, it runs like this: as §2
In experiment [8] the test system is HOS. As to the kind of experiment: In vitro cytotoxicity evaluated against human bone carcinoma (HOS cell line). It is filed as functional. The settings on record: read-out: ED50 (the source's name). In short, it runs like this:
as §2

For experiment [9], the system named is A549. Briefly: In vitro cytotoxicity evaluated against human lung cancer (A549 cell line); NA is not active. In kind it is functional, cell-based. In short, it runs like this:
as §2

Experiment [10] has as its system KB. As to the kind of experiment: In vitro cytotoxicity evaluated against human epidermoid nasopharynx carcinoma (KB cell line). The settings on record: read-out: ED50 (the source's name). In kind it is functional. In short, it runs like this: as §2
Experiment [11] deals with U-87 MG. As to the kind of experiment: In vitro cytotoxicity evaluated against human glioblastoma carcinoma (U87-MG cell line); NA is not active. In kind it is functional, cell-based. To be noted: U-87MG ATCC. In short, it runs like this: as §2
The test system of experiment [12] is KB. Briefly: In vitro percent inhibition evaluated against human epidermoid nasopharynx carcinoma (KB cell line) at >20 ug/mL. In kind it is functional. In short, it runs like this:
as §1

A further experiment addresses Tubulin alpha chain (Sus scrofa, UniProt P02550). As to the kind of experiment: Inhibitory concentration required against tubulin polymerization determined using tubulin assay. In kind it is functional. In short, it runs like this: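 Tubulin polymerization assay. IC50 is the concentration that inhibits extent of assembly by 50% after 20 min at 26 °C. At least two independent experiments per compound.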

In experiment [13] the test system is A549. Briefly: In vitro percent inhibition evaluated against human lung cancer (A549 cell line) at >20 ug/mL. It is filed as functional. In short, it runs like this:
as §1

In experiment [14] the test system is A549. As to the kind of experiment: In vitro cytotoxicity evaluated against human lung cancer (A549 cell line). It is filed as functional. The settings on record: read-out: ED50 (the source's name). In short, it runs like this: as §2
The test system of experiment [15] is KB. Briefly: In vitro cytotoxicity evaluated against human epidermoid nasopharynx carcinoma (KB cell line); NA is not active. It is filed as functional, cell-based. In short, it runs like this: as §2
Experiment [16] concerns HOS. As to the kind of experiment: In vitro cytotoxicity evaluated against human bone carcinoma (HOS cell line); NA is not active. It is filed as functional, cell-based. In short, it runs like this: as §2
In experiment [17] the test system is 1A9. Briefly: In vitro cytotoxicity evaluated against human ovarian cancer (1A9 cell line); NA is not active. In kind it is functional, cell-based. In short, it runs like this: as §2
Experiment [18] concerns U-87 MG. As to the kind of experiment: In vitro cytotoxicity evaluated against human glioblastoma carcinoma (U87-MG cell line). It is filed as functional, U-87MG ATCC. The settings on record: read-out: ED50 (the source's name). In short, it runs like this:
as §2

In experiment [19] the test system is U-87 MG. As to the kind of experiment: In vitro percent inhibition evaluated against human glioblastoma carcinoma (U87-MG cell line) at >20 ug/mL. In kind it is functional, U-87MG ATCC. In short, it runs like this:
as §1

The term Inhibition denotes the share of the control response that was lost under treatment. High values mean a response far below the control, low ones a response near the control. What is called IC50 is the midpoint of a concentration-inhibition curve. A low value points to greater potency.

Sequence of Tubulin alpha chain (P02550 whole entry, looked up): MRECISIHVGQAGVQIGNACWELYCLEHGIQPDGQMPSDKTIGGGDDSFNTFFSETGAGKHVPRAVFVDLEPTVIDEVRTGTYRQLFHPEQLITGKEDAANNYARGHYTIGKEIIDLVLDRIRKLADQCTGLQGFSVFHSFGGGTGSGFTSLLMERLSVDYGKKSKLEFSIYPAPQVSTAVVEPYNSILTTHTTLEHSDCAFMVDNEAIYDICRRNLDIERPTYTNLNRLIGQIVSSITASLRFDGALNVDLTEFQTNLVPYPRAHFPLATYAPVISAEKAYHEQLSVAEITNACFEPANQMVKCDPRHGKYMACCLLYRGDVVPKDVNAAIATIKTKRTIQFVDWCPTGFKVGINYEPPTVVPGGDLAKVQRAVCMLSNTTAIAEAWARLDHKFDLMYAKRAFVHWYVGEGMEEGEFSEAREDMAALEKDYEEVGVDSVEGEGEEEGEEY

`COC(=O)Cc1cccc2c(O)cc(-c3ccccc3)nc12`: the Inhibition is listed as 7% in the experiment with HOS [1]; 15% in the experiment on MCF7 [3]; 30% in the experiment with 1A9 [4]; 12% in the experiment with SK-MEL-2 [6]; 8% with KB [12]. Further, the EC50 with 1A9 [2], with MCF7 [5], with SK-MEL-2 [7], in the experiment on HOS [8] and in the experiment with KB [10] was > 20 µg/mL each time. Further, the ED50 result in the experiment on A549 [9] and in the experiment with U-87 MG [11] was “inactive” in each case. On Tubulin alpha chain, this compound came in with a 50% inhibitory concentration (IC50) of 30 µM.
Consider `COC(=O)Cc1cccc2c(O)cc(-c3ccccc3F)nc12`, for which the Inhibition is on record as 18% with HOS [1]; 14% with MCF7 [3]; 11% with SK-MEL-2 [6]; 22% with A549 [13]; 29% in the experiment with KB [12]. Moreover, the EC50 in the experiment on 1A9 [2] was 7.5 µg/mL (≈ 24.1 µM); in the experiment with MCF7 [5], > 10 µg/mL; in the experiment on SK-MEL-2 [7], > 10 µg/mL; with HOS [8], > 10 µg/mL; with KB [10], > 10 µg/mL; in the experiment on A549 [14], > 10 µg/mL. In addition, the ED50 entry with U-87 MG [11] is “inactive”. For the same compound, at Tubulin alpha chain, the IC50 was determined as 5.5 µM.
As to `O=C(O)Cc1cccc2nc(-c3ccccc3F)cc(O)c12`, the ED50 entry in the experiment on KB [15], in the experiment with HOS [16], with 1A9 [17] and in the experiment with U-87 MG [11] was “inactive” throughout. Moreover, the Inhibition is listed as 7% with MCF7 [3], 9% in the experiment with SK-MEL-2 [6] and 8% in the experiment with A549 [13]. In addition, the EC50 in the experiment on MCF7 [5], with SK-MEL-2 [7] and with A549 [14] was > 20 µg/mL in each case. Moreover, the IC50 on Tubulin alpha chain was > 40 µM.
For the compound `O=C(O)Cc1cccc2c(O)cc(-c3ccccc3)nc12`, the EC50 in the experiment on 1A9 [2] came to 0.04 µg/mL (≈ 0.143 µM); in the experiment on MCF7 [5], 0.44 µg/mL (≈ 1.58 µM); with SK-MEL-2 [7] it was 0.06 µg/mL (≈ 0.215 µM); with HOS [8], 0.07 µg/mL (≈ 0.251 µM); in the experiment on U-87 MG [18], 0.12 µg/mL (≈ 0.43 µM); with KB [10], 0.04 µg/mL (≈ 0.143 µM). Moreover, the EC50 in the experiment with A549 [14] was determined as 0.11 µg/mL (≈ 0.394 µM). The IC50 against Tubulin alpha chain was > 40 µM.
Take `O=C(O)Cc1cccc2c(O)cc(-c3ccccc3F)nc12`: the EC50 amounted to 0.02 µg/mL (≈ 0.0673 µM) with 1A9 [2]; 0.12 µg/mL (≈ 0.404 µM) in the experiment with MCF7 [5]; 0.05 µg/mL (≈ 0.168 µM) in the experiment with SK-MEL-2 [7]; 0.04 µg/mL (≈ 0.135 µM) in the experiment with HOS [8]; 0.07 µg/mL (≈ 0.235 µM) in the experiment with U-87 MG [18]; 0.03 µg/mL (≈ 0.101 µM) in the experiment with KB [10]. Also, the EC50 in the experiment on A549 [14] is 0.06 µg/mL (≈ 0.202 µM). At Tubulin alpha chain, the IC50 was > 40 µM.
With `O=C(O)Cc1ccc2nc(-c3ccccc3F)cc(O)c2c1`, the Inhibition is recorded as 9% in the experiment on U-87 MG [19]; 15% in the experiment with HOS [1]; 16% in the experiment with MCF7 [3]; 37% with 1A9 [4]; 17% in the experiment with SK-MEL-2 [6]; 24% in the experiment with A549 [13]. For the same compound, in the experiment on KB [12], the Inhibition is given as 36%. For the same compound, the EC50 in the experiment with 1A9 [2], with MCF7 [5], in the experiment on SK-MEL-2 [7], with HOS [8], with U-87 MG [18] and in the experiment on KB [10] was > 20 µg/mL each time. For the same compound, the EC50 with A549 [14] is > 20 µg/mL. On Tubulin alpha chain, this compound gave an IC50 of 5.2 µM.
With `O=C(O)Cc1ccc2c(O)cc(-c3ccccc3F)nc2c1`, the ED50 result in the experiment on HOS [16] and with U-87 MG [11] was “inactive” in each case. Further, the EC50 in the experiment on 1A9 [2], in the experiment with MCF7 [5], with SK-MEL-2 [7], with KB [10] and in the experiment with A549 [14] was > 20 µg/mL each time. For the same compound, the Inhibition with MCF7 [3] is on record as 13%; in the experiment on 1A9 [4], 15%; in the experiment with SK-MEL-2 [6] it was 14%; with A549 [13], 21%; in the experiment with KB [12], 8%. Further, half-maximal inhibition against Tubulin alpha chain (IC50) was put at 10 µM.
